Test results as given in PMC3033481 (Journal of the American Chemical Society, 2011).
“Also recorded” adds a separate entry of the source.

How the values were obtained:
[1] = system: BrdU+ cells in the hippocampal dentate gyrus; experiment: In vivo neurogenesis; design: species or system C57BL/J6 mice; conditions: for proneurogenic activity (BrdU+ cells in dentate gyrus), in words: 10 μM solution infused ICV, 12 μL/day, 7 days, live mice
Method in brief: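 Adult (12-week-old) wild-type C57BL/J6 mice, 4 per compound. Test compound solutions (10–0.01 μM) delivered by osmotic minipump into the left lateral ventricle at 12 μL/day for 7 days; the vehicle was artificial CSF. BrdU+ cells counted in SGZ/dentate gyrus of the contralateral hemisphere, every fifth 40 μm section, normalized to dentate volume. Mean ± SEM.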

histamine H2 receptor = histamine H2 receptor (Homo sapiens, UniProt P25021); experiment: Histamine H2 competition binding assay; conditions: for Histamine H2 binding (% displacement @ 10 μM): displacement of [125I]aminopotentidine (0.1 nM) with 10 μM drug
Sequence of histamine H2 receptor (P25021 whole entry): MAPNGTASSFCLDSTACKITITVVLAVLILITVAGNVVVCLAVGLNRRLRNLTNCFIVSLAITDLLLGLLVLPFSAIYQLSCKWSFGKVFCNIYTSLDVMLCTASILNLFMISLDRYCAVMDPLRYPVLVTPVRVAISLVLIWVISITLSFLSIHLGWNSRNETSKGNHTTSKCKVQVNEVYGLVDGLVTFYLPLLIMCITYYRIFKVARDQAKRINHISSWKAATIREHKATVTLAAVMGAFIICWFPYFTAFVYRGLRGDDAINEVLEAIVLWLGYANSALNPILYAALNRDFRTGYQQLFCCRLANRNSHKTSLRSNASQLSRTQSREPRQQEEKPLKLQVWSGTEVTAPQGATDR

[2] = system: neurogenesis in the dentate gyrus; conditions: rats, cited from earlier work
neural precursor cells = conditions: time-course experiments; cited from earlier work
[3] = mouse, in vivo, cited from earlier work
[4] = system: BrdU+ cells in the hippocampal dentate gyrus; conditions: cited from earlier work
hERG channel = hERG channel (Homo sapiens, UniProt Q12809)
Sequence of hERG channel (Q12809 whole entry): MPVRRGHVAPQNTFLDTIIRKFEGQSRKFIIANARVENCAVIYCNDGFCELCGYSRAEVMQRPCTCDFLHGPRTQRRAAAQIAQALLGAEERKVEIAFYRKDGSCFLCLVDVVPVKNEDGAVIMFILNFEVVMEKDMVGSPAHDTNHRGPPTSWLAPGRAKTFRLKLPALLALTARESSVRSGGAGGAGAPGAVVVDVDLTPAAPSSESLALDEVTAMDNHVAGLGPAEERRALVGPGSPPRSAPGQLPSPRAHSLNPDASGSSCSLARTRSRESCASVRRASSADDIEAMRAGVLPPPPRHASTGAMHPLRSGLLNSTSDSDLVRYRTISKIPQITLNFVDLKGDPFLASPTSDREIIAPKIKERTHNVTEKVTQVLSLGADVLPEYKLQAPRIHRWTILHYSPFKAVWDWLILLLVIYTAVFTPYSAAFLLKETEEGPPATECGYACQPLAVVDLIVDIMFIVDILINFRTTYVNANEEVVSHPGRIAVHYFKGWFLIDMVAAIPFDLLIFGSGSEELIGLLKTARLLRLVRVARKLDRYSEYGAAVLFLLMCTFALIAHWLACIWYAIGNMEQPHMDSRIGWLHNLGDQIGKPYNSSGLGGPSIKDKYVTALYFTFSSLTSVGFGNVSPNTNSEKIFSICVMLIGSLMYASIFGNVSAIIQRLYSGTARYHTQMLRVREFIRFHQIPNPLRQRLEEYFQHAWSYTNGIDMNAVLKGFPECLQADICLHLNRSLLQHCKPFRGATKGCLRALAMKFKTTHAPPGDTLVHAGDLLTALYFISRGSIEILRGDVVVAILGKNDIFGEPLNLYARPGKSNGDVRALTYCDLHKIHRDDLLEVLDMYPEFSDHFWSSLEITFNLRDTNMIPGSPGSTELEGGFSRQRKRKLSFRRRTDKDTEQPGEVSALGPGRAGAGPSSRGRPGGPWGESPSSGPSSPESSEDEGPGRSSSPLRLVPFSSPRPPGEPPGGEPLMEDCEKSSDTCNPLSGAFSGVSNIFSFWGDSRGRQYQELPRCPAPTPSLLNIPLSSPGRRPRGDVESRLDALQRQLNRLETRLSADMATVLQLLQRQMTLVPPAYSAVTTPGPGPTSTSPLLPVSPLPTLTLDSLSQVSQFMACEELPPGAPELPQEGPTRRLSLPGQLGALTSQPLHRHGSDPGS

neurogenesis = conditions: cited from earlier work
HeLa cells = experiment: Cell viability assay; format: cell-based
[5] = system: embryonic, weaning or adult mice; conditions: mouse, in vivo; cited from earlier work
[6] = system: dentate gyrus in mice deficient in the npas3 gene; conditions: cited from earlier work

## OC(CNc1ccccc1)Cn1c2ccc(Cl)cc2c2cc(Cl)ccc21 (centres unmarked) [Compound 17]
[1]
  proneurogenic activity (BrdU+ cells in dentate gyrus), in words: little activity

## FC(CNc1ccccc1)Cn1c2ccc(Br)cc2c2cc(Br)ccc21 (centres unmarked) [Compound 52]
[1]
  proneurogenic activity (BrdU+ cells in dentate gyrus), in words: gains little from fluorination

## Cc1ccc2c(c1)c1c(n2CCc2ccc(C)nc2)CCN(C)C1 [dimebon, reference compound]
Histamine H2 receptor
  Histamine H2 binding (% displacement @ 10 μM): 99 % displacement
[1]
  proneurogenic activity (BrdU+ cells in dentate gyrus), in words: active in our neurogenesis assay, but substantially less so than P7C3

## [N-]=[N+]=Nc1ccc(NCC(O)Cn2c3ccc(Br)cc3c3cc(Br)ccc32)cc1 (centres unmarked) [Compound 23]
[1]
  proneurogenic activity (BrdU+ cells in dentate gyrus), in words: highly active

## COc1ccc(NCC(F)Cn2c3ccc(Br)cc3c3cc(Br)ccc32)cc1 (centres unmarked) [Compound 54]
[1]
  proneurogenic activity (BrdU+ cells in dentate gyrus), in words: improved by fluorination

## COc1ccc(NCC(O)Cn2c3ccc(Br)cc3c3cc(Br)ccc32)cc1 (centres unmarked) [Compound 8]
[1]
  proneurogenic activity (BrdU+ cells in dentate gyrus), in words: well tolerated; also recorded: highly active

## OC(CNc1ccccc1)Cn1c2ccccc2c2ccccc21 (centres unmarked) [Compound 2]
[1]
  proneurogenic activity (BrdU+ cells in dentate gyrus), in words: did not appear active

## [N-]=[N+]=Nc1cccc(NCC(O)Cn2c3ccc(Br)cc3c3cc(Br)ccc32)c1 (centres unmarked) [Compound 22]
[1]
  proneurogenic activity (BrdU+ cells in dentate gyrus), in words: substantially decreased activity

## CCOc1ccc(NCC(O)Cn2c3ccc(Br)cc3c3cc(Br)ccc32)cc1 (centres unmarked) [Compound 4-OEt]
[1]
  proneurogenic activity (BrdU+ cells in dentate gyrus), in words: highly active

## OC(CNc1ccccc1)Cn1c2ccc(Br)cc2c2cc(Br)ccc21 (centres unmarked) [Compound P7C3]
Human hepatocytes
  Half life in cell culture, Human hepatocytes: >4 h
[2]; as a function of terminal aging
  cognitive capacity: preserved cognitive capacity
[2]; terminal aging
  neurogenesis in the dentate gyrus: enhanced neurogenesis in the dentate gyrus
  neuron cell death: impeded neuron cell death
Mouse hepatocytes
  Half life in cell culture, Mouse hepatocytes: >4 h
Neural precursor cells
  proliferation of neural precursor cells: does not stimulate proliferation
[3]; po
  AUC brain: AUC plasma ratio: 3.7
[3]
  oral availability, in words: orally available
[4]; 1 μM solution infused ICV, 12 μL/day for 7 days
  neurogenesis activity, 1 μM solution: maintains activity
[4]; 10 μM ICV, 7 days, vehicle artificial CSF, similar number as FGF-2
  number of BrdU+ cells relative to mice treated with vehicle alone: approximately twice
hERG channel
  hERG binding (% displacement @ 10 μM): 92 % displacement
neurogenesis; oral dose 1 mg/kg
  neurogenesis activity, oral dose 1 mg/kg: measurable activity
neurogenesis; oral dose of 5 mg/kg
  neurogenesis activity, oral dose 5 mg/kg: maximal neurogenesis activity
HeLa cells
  GI50: 5.1 µM
[5]
  toxicity to mice: not toxic
[6]
  structure and function of the dentate gyrus: repair the structure and function of the dentate gyrus
Histamine H2 receptor; 10 μM drug
  Histamine H2 binding, in words: modest binding
Histamine H2 receptor
  Histamine H2 binding (% displacement @ 10 μM): 63 % displacement

## CCOc1cccc(NCC(O)Cn2c3ccc(Br)cc3c3cc(Br)ccc32)c1 (centres unmarked) [Compound 21]
[1]
  proneurogenic activity (BrdU+ cells in dentate gyrus), in words: essentially abrogated activity

## COc1cccc(NCC(O)Cn2c3ccc(Br)cc3c3cc(Br)ccc32)c1 (centres unmarked) [Compound 7]
[1]
  proneurogenic activity (BrdU+ cells in dentate gyrus), in words: well tolerated; also recorded: little effect on activity
[1]; enantiomeric pairs tested, same enantiomer more active in all three cases
  difference in activity between the two enantiomers: significant difference in activity

## OC(CNc1ccccc1)Cn1c2ccc(Cl)cc2c2cc(Cl)ccc21 (centres unmarked) [Compound 1]
[1]
  proneurogenic activity (BrdU+ cells in dentate gyrus), in words: did not appear active
